From ChEMBL document CHEMBL1629690, “Development of hexadecyloxypropyl tenofovir (CMX157) for treatment of infection caused by wild-type and nucleoside/nucleotide-resistant HIV” (Antimicrob Agents Chemother, 2010)

Columns and labels:
[1] = system: Human immunodeficiency virus 1; assay: Antiviral activity against HIV1 isolate 206 harboring reverse transcriptase D67N/K70R mutant gene by phenosense assay relative to wild type; assay type: functional
Outline: (§1)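 PhenoSense HIV recombinant virus assay: patient-derived HIV-1 with major NRTI resistance mutations tested against increasing drug concentrations to give inhibition curves. EC50 is the concentration giving 50% inhibition. Fold change is the test recombinant EC50 divided by the EC50 of a drug-sensitive wild-type reference virus. Panel of 30 NRTI-resistant isolates plus two wild-type viruses.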

[2] = system: Human immunodeficiency virus 1; assay: Antiviral activity against HIV1 isolate 166 harboring reverse transcriptase L74V mutant gene obtained as site-directed mutant of NL4-3 by phenosense assay; assay type: functional, organism-based; details: Human immunodeficiency virus 1, isolate 166
Outline: (§2)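 Recombinant-virus PhenoSense HIV assay run on a panel of 30 NRTI-resistant HIV-1 mutants and two wild-type viruses. Each virus is tested across increasing drug concentrations to give an inhibition curve and EC50. Fold change is the test recombinant EC50 divided by the EC50 of the drug-sensitive wild-type reference virus.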

[3] = system: Human immunodeficiency virus 1; assay: Antiviral activity against HIV1 isolate 220 harboring reverse transcriptase K70E/M184V mutant gene by phenosense assay relative to wild type; assay type: functional; outline: as §1
[4] = system: Human immunodeficiency virus 1; assay: Antiviral activity against HIV1 isolate 212 harboring reverse transcriptase L210W/T215Y mutant gene by phenosense assay relative to wild type; assay type: functional; outline: as §1
[5] = system: Human immunodeficiency virus 1; assay: Antiviral activity against HIV1 isolate 157 harboring reverse transcriptase L74V/M184V mutant gene by phenosense assay; assay type: functional, organism-based; details: Human immunodeficiency virus 1, isolate 157; outline: as §2
[6] = system: Human immunodeficiency virus 1; assay: Antiviral activity against HIV1 isolate 071 harboring reverse transcriptase 65R/S68N/184V mutant gene by phenosense assay relative to wild type; assay type: functional; outline: as §2
[7] = system: Human immunodeficiency virus 1; assay: Antiviral activity against HIV1 isolate 194 harboring reverse transcriptase M41L/T215Y/M184V mutant gene by phenosense assay relative to wild type; assay type: functional; outline: as §2
[8] = system: Human immunodeficiency virus 1; assay: Antiviral activity against HIV1 isolate 180 harboring reverse transcriptase K65R mutant gene obtained as site-directed mutant of NL4-3 by phenosense assay relative to wild type; assay type: functional; outline: as §2
[9] = system: Human immunodeficiency virus 1; assay: Antiviral activity against HIV1 isolate 174 harboring reverse transcriptase M184V mutant gene obtained as site-directed mutant of NL4-3 by phenosense assay; assay type: functional, organism-based; details: Human immunodeficiency virus 1, isolate 174; outline: as §2
[10] = system: Human immunodeficiency virus 1; assay: Antiviral activity against HIV1 isolate 211 harboring reverse transcriptase D67N/K70R/T215F/K219E/M184V mutant gene by phenosense assay; assay type: functional, organism-based; details: Human immunodeficiency virus 1, isolate 211; outline: as §1
[11] = system: Human immunodeficiency virus 1; assay: Antiviral activity against HIV1 isolate 061 harboring reverse transcriptase M41L/D67N/K70R/M184V/L210W/T215Y/K219E mutant gene by phenosense assay; assay type: functional, organism-based; details: Human immunodeficiency virus 1, isolate 061; outline: as §2
[12] = system: Human immunodeficiency virus 1; assay: Antiviral activity against HIV1 isolate 069 harboring reverse transcriptase D67E/T69SSG/V75M/M184V/L210W/T215Y mutant gene by phenosense assay; assay type: functional, organism-based; details: Human immunodeficiency virus 1, isolate 069; outline: as §2
[13] = system: Human immunodeficiency virus 1; assay: Antiviral activity against HIV1 isolate 200 harboring reverse transcriptase M41L/L210W/T215Y mutant gene by phenosense assay; assay type: functional, organism-based; details: Human immunodeficiency virus 1, isolate 200; outline: as §2
[14] = system: Human immunodeficiency virus 1; assay: Antiviral activity against HIV1 isolate 200 harboring reverse transcriptase M41L/L210W/T215Y mutant gene by phenosense assay relative to wild type; assay type: functional; outline: as §2
[15] = system: Human immunodeficiency virus 1; assay: Antiviral activity against HIV1 isolate 217 harboring reverse transcriptase D67N/K70E/M184V mutant gene by phenosense assay relative to wild type; assay type: functional; outline: as §1
[16] = system: Human immunodeficiency virus 1; assay: Antiviral activity against HIV1 isolate 204 harboring reverse transcriptase M41L/L210W/T215Y/M184V mutant gene by phenosense assay relative to wild type; assay type: functional; outline: as §1
[17] = system: Human immunodeficiency virus 1; assay: Antiviral activity against HIV1 isolate 188 harboring reverse transcriptase T215Y/M184V mutant gene by phenosense assay; assay type: functional, organism-based; details: Human immunodeficiency virus 1, isolate 188; outline: as §2
[18] = system: Human immunodeficiency virus 1; assay: Antiviral activity against HIV1 isolate 174 harboring reverse transcriptase M184V mutant gene obtained as site-directed mutant of NL4-3 by phenosense assay relative to wild type; assay type: functional; outline: as §2
[19] = system: Human immunodeficiency virus 1; assay: Antiviral activity against HIV1 isolate 069 harboring reverse transcriptase D67E/T69SSG/V75M/M184V/L210W/T215Y mutant gene by phenosense assay relative to wild type; assay type: functional; outline: as §2
[20] = system: Human immunodeficiency virus 1; assay: Antiviral activity against HIV1 isolate 071 harboring reverse transcriptase 65R/S68N/184V mutant gene by phenosense assay; assay type: functional, organism-based; details: Human immunodeficiency virus 1, isolate 071; outline: as §2
[21] = system: Human immunodeficiency virus 1; assay: Antiviral activity against HIV1 isolate 070 harboring reverse transcriptase 65R/S68G mutant gene by phenosense assay relative to wild type; assay type: functional; outline: as §2
[22] = system: Human immunodeficiency virus 1; assay: Antiviral activity against HIV1 isolate 220 harboring reverse transcriptase K70E/M184V mutant gene by phenosense assay; assay type: functional, organism-based; details: Human immunodeficiency virus 1, isolate 220; outline: as §1
[23] = system: Human immunodeficiency virus 1; assay: Antiviral activity against HIV1 isolate 157 harboring reverse transcriptase L74V/M184V mutant gene by phenosense assay relative to wild type; assay type: functional; outline: as §2
[24] = system: Human immunodeficiency virus 1; assay: Antiviral activity against HIV1 isolate 192 harboring reverse transcriptase M41L/T215Y mutant gene by phenosense assay relative to wild type; assay type: functional; outline: as §2
[25] = system: Human immunodeficiency virus 1; assay: Antiviral activity against HIV1 isolate 201 harboring reverse transcriptase M41L/L210W/T215Y mutant gene by phenosense assay relative to wild type; assay type: functional; outline: as §1
[26] = system: Human immunodeficiency virus 1; assay: Antiviral activity against HIV1 isolate 215 harboring reverse transcriptase D67N/K70E mutant gene by phenosense assay relative to wild type; assay type: functional; outline: as §1
[27] = system: Human immunodeficiency virus 1; assay: Antiviral activity against HIV1 isolate 201 harboring reverse transcriptase M41L/L210W/T215Y mutant gene by phenosense assay; assay type: functional, organism-based; details: Human immunodeficiency virus 1, isolate 201; outline: as §2
[28] = system: Human immunodeficiency virus 1; assay: Antiviral activity against HIV1 isolate 060 harboring reverse transcriptase M41L/D67N/K70R/L210W/T215Y/K219E mutant gene by phenosense assay relative to wild type; assay type: functional; outline: as §2
[29] = system: Human immunodeficiency virus 1; assay: Antiviral activity against HIV1 isolate 180 harboring reverse transcriptase K65R mutant gene obtained as site-directed mutant of NL4-3 by phenosense assay; assay type: functional, organism-based; details: Human immunodeficiency virus 1, isolate 180; outline: as §2
[30] = system: Human immunodeficiency virus 1; assay: Antiviral activity against HIV1 isolate 203 harboring reverse transcriptase M41L/L210W/T215Y/M184V mutant gene by phenosense assay relative to wild type; assay type: functional; outline: as §1
[31] = system: Human immunodeficiency virus 1; assay: Antiviral activity against HIV1 isolate 188 harboring reverse transcriptase T215Y/M184V mutant gene by phenosense assay relative to wild type; assay type: functional; outline: as §2
[32] = system: Human immunodeficiency virus 1; assay: Antiviral activity against HIV1 isolate 194 harboring reverse transcriptase M41L/T215Y/M184V mutant gene by phenosense assay; assay type: functional, organism-based; details: Human immunodeficiency virus 1, isolate 194; outline: as §2
[33] = system: Human immunodeficiency virus 1; assay: Antiviral activity against HIV1 isolate 160 harboring reverse transcriptase S68G/V75(I/T)/F77L/Y115F/F116Y /Q151M mutant gene by phenosense assay relative to wild type; assay type: functional; outline: as §2
[34] = system: Human immunodeficiency virus 1; assay: Antiviral activity against HIV1 isolate 061 harboring reverse transcriptase M41L/D67N/K70R/M184V/L210W/T215Y/K219E mutant gene by phenosense assay relative to wild type; assay type: functional; outline: as §2
[35] = system: Human immunodeficiency virus 1; assay: Antiviral activity against HIV1 isolate 058 harboring reverse transcriptase M41L/D67N/K70R/L210W/T215F/K219Q mutant gene by phenosense assay relative to wild type; assay type: functional; outline: as §2
[36] = system: Human immunodeficiency virus 1; assay: Antiviral activity against HIV1 isolate 185 harboring reverse transcriptase T215Y mutant gene by phenosense assay relative to wild type; assay type: functional; outline: as §2

| Compound | fold change (FC) [1] | EC50 [2] | fold change (FC) [3] | fold change (FC) [4] | EC50 [5] | fold change (FC) [6] | fold change (FC) [7] | fold change (FC) [8] | EC50 [9] | EC50 [10] | EC50 [11] | EC50 [12] | EC50 [13] | fold change (FC) [14] | fold change (FC) [15] | fold change (FC) [16] | EC50 [17] | fold change (FC) [18] | fold change (FC) [19] | EC50 [20] | further results |
| --- | --- | --- | --- | --- | --- | --- | --- | --- | --- | --- | --- | --- | --- | --- | --- | --- | --- | --- | --- | --- | --- |
| Nc1nc(=O)n([C@@H]2CS[C@H](CO)O2)cc1F [EMTRICITABINE] | 2.9 | 1.7 µM | >88 | 2.3 | > 100 µM | >88 | >88 | 11 | > 100 µM | > 100 µM | > 100 µM | > 100 µM | 4.2 µM | 3.7 | >88 | >88 | > 100 µM | >88 | >88 | > 100 µM | fold change (FC) [21]: 17; EC50 [22]: > 100 µM; fold change (FC) [23]: >88; fold change (FC) [24]: 2.7; fold change (FC) [25]: 1.9; fold change (FC) [26]: 3; EC50 [27]: 2.2 µM; fold change (FC) [28]: 6.9; EC50 [29]: 13 µM; fold change (FC) [30]: >88; fold change (FC) [31]: >88; EC50 [32]: > 100 µM; fold change (FC) [33]: 30; fold change (FC) [34]: >63; fold change (FC) [35]: 5; fold change (FC) [36]: 2.3 |
| Nc1ccn([C@@H]2CS[C@H](CO)O2)c(=O)n1 [LAMIVUDINE] | 2.1 | 6.1 µM | >80 | 1.9 | > 300 µM | >80 | >80 | 12 | > 300 µM | > 300 µM | > 300 µM | > 300 µM | 10.3 µM | 2.7 | >80 | >80 | > 300 µM | >80 | >80 | > 300 µM | fold change (FC) [21]: 19; EC50 [22]: > 300 µM; fold change (FC) [23]: >80; fold change (FC) [24]: 2; fold change (FC) [25]: 1.6; fold change (FC) [26]: 2.9; EC50 [27]: 5.9 µM; fold change (FC) [28]: 5.1; EC50 [29]: 43 µM; fold change (FC) [30]: >80; fold change (FC) [31]: >80; EC50 [32]: > 300 µM; fold change (FC) [33]: 24; fold change (FC) [34]: >71; fold change (FC) [35]: 3.7; fold change (FC) [36]: 1.6 |
| Cc1cn([C@H]2C=C[C@@H](CO)O2)c(=O)[nH]c1=O [STAVUDINE] | 1.3 | 0.63 µM | 0.65 | 1.6 | 0.42 µM | 0.99 | 1.5 | 1.4 | 0.4 µM | 0.79 µM | 2.4 µM | 6.8 µM | 1.2 µM | 2.1 | 0.7 | 1.8 | 0.65 µM | 0.68 | 11 | 0.59 µM | fold change (FC) [21]: 1.3; EC50 [22]: 0.39 µM; fold change (FC) [23]: 0.71; fold change (FC) [24]: 1.4; fold change (FC) [25]: 1.8; fold change (FC) [26]: 0.94; EC50 [27]: 1.1 µM; fold change (FC) [28]: 3.1; EC50 [29]: 0.83 µM; fold change (FC) [30]: 1.5; fold change (FC) [31]: 1.1; EC50 [32]: 0.86 µM; fold change (FC) [33]: 9.3; fold change (FC) [34]: 2.6; fold change (FC) [35]: 3.7; fold change (FC) [36]: 1.4 |
